Type in all cases: functional
Assay [1] relates to Plasmodium berghei. Put plainly: Effective dose […] against Plasmodium berghei N in a mice (Mus musculus) malaria model after oral dose.
The test system of assay [2] is Plasmodium yoelii. The assay is described as follows: Effective subcutaneous dose ED90 against Plasmodium yoelii sspNS. Particulars: Plasmodium yoelii, sc; read-out: ED90.
The subject of assay [3] is Plasmodium yoelii. Put plainly: Effective subcutaneous dose ED50 against Plasmodium yoelii sspNS. To be noted: sc.
For assay [4], the system named is Plasmodium berghei. Put plainly: Effective dose ED50 against Plasmodium berghei N in mice (Mus musculus) malaria model after subcutaneous administration. Particulars: Plasmodium berghei, sc; read-out: ED50.
Assay [5] deals with Plasmodium berghei. The assay is described as follows: Effective dose ED90 against Plasmodium berghei N in mice (Mus musculus) malaria model after oral administration. Put shortly: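 Peters' 4-day test: two batches of five male random-bred Swiss albino mice (18-22 g) were inoculated i.v. with 2 × 10⁶ P. berghei N-parasitized RBC. Drug was given once daily for four consecutive days. Compounds were dissolved in DMSO, then diluted in water for subcutaneous or oral dosing. Parasitemia was read the day after the last treatment.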

Assay [6] deals with Plasmodium berghei. The assay is described as follows: Effective dose ED90 against Plasmodium berghei N in mice (Mus musculus) malaria model after subcutaneous administration. Particulars: Plasmodium berghei, sc; read-out: ED90.

Each structure is given as a SMILES string.

Usually ED50 stands for the dose that gives a 50% effect, or the effect in half of the subjects. Take `OC(c1cc(C(F)(F)F)nc2c(C(F)(F)F)cccc12)C1CCCCN1` (stereo unspecified) [MEFLOQUINE]: the ED50 in assay [1] amounted to 3.3 mg/kg; in assay [3], 2.3 mg/kg; in assay [4] it was 1.1 mg/kg. The ED90 in assay [2] was 6 mg/kg; in assay [5], 5.1 mg/kg; in assay [6] it was 2.3 mg/kg.

These data come from ChEMBL document CHEMBL1135746, “Structure-activity relationships of the antimalarial agent artemisinin. 7. Direct modification of (+)-artemisinin and in vivo antimalarial screening of new, potential preclinical antimalarial candidates” (J Med Chem, 2002).
